Assay outcomes from PubChem.
SENP7 block – inhibitors of human SENP7 protease; recombinant SENP7, Z-RLRGG-aminoluciferin luminescence, 40 min; Q9BQF6; 330,000 tested, 1.5% active; inhibition, % at 5 µM;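 active means inhibition above about 50% at the single test dose, limit read from the data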
SENP8 block-1 – SENP8 (human) protease inhibition; recombinant SENP8, Nedd8 substrate fluorescence; inhibition, % at 20 µM; 360,000 tested, 0.64% active; AID 602440; in the data active means inhibition mostly above about 40%, no sharp cut-off; inactive means mostly below about 27%
Target sequence (Q96LD8 whole entry, looked up): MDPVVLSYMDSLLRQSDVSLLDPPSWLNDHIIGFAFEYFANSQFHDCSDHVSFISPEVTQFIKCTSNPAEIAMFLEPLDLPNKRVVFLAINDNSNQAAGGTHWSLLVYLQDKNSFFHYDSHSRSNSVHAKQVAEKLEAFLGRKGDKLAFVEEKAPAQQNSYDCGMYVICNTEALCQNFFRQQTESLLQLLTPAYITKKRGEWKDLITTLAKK
SENP6 inh – inhibitors of human SENP6 protease. Q9GZR1. Recombinant SENP6 catalytic domain, aminoluciferin luminescence. inhibition, % at 10 µM. 330,000 tested, 1.8% active. AID 2599;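 active means inhibition above about 50% at the single tested dose, limit read from the data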
SENP1 inh – blocks the human SENP1 SUMO protease catalytic domain. inhibition, % at 10 µM. 360,000 tested, 0.21% active. Q9P0U3. recombinant SENP1 catalytic domain, CyPet-SUMO1-YPet FRET cleavage;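 active means inhibition at least 30% at 10 µM, raw YFP signal under a set limit, fluorescence ratio 0.5 to 1.5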
Target sequence (Q9P0U3 419-644 limits assumed): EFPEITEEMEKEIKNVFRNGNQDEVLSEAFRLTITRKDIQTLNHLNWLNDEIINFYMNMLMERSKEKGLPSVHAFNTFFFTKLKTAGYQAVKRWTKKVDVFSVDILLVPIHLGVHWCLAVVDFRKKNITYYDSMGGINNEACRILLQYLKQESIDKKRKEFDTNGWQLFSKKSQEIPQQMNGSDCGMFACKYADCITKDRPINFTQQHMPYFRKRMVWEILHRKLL
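Test system: hSENP1 catalytic domain, recombinant; Amount: 20 pM final SENP1 enzyme; Medium: Tris pH 8 buffer plus EDTA, NaCl, BME, BSA, NP40, catalase; Schedule: 50 min enzyme reaction, room temperature, light-protected; Technique: FRET fluorescence in CFP and YFP emission channels; Controls: no-enzyme wells low, DMSO-plus-enzyme wells high control.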
CendR NRP1 mod – alters CendR peptide binding to human NRP-1; O14786; FAM-RPARPAR peptide binding to NRP-1, fluorescence polarization; inhibition, % at 25 µM; 360,000 tested, 0.85% active; AID 602438;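 active means inhibition or corrected inhibition above about 18%, plus a signal ratio from 0.5 to 1.5, limit read from the data, passing the limit was not always enough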
SENP8 block-2 – SENP8 protease inhibition | 330,000 tested, 1.2% active | Q96LD8 | inhibition, % at 10 µM | purified SENP8, Z-RLRGG-aminoluciferin cleavage, luminescence | AID 2540; in the data active means inhibition above about 50%
Numbers stand for hits; – = inactive; · = not tested or not shown; ! = not active in a repeat. Shown are actives, neighbours in structure and some others; about 3.3% of the full set was active somewhere.

SMILES	SENP7 block	SENP8 block-1	SENP6 inh	SENP1 inh	CendR NRP1 mod	SENP8 block-2
CC1CCCN(c2ccc(/C=C(\C#N)c3nn(-c4ccccc4)c(N)c3C#N)cc2[N+](=O)[O-])C1 (stereo unspecified)	–	47	–	–	–	–
Cc1cc2c(cc1C)NC(c1nc3ccccc3[nH]1)C1=C(CC(C)(C)CC1=O)N2 (stereo unspecified)	–	–	–	–	29.2	–
O=C(C1CCN(S(=O)(=O)c2cccs2)CC1)N1CCCCC1	–	–	–	–	–	–
O=C(O)c1ccc(CN2C[C@@H](CO)O[C@@H](n3cnc4c(NCc5ccc(F)cc5)ncnc43)C2)cc1	·	–	·	–	–	·
C#CCOCCOCCOCCNc1nc(N2CCN(C(=O)Cn3cc(CCO)nn3)CC2)nc(N2CCN(C(=O)[C@H](C)n3cc(CCCN=C(N)N)nn3)CC2)n1	·	–	·	–	22.6	·
CCOc1ccc(S(=O)(=O)Nc2cc(SCC(=O)O)c(O)c3ccccc23)cc1	·	46	·	–	–	·
O=C(NCc1ccccn1)[C@@H]1CCCN1C(=O)[C@@H]1CCCN1C(=O)c1cccc2ccccc12	·	–	·	–	–	·
COC(=O)c1ccccc1NC(=O)c1cccnc1	–	–	–	–	–	–
NC(=O)CC(NC(=O)OCc1ccccc1)C(=O)O (stereo unspecified)	–	–	–	–	31	–
C[C@H]1NC(=O)[C@@]2(C)[C@@H](c3ccccc3)[C@H]3COc4ccccc4[C@@H]3N2C1=O	–	–	–	–	25.4	–
COC(=O)c1c(Cl)c2n3ccccc3c(C)c(-c3ccccc3)c-2c1C(=O)OC	–	–	–	–	38	–
Cc1ccc(S(=O)(=O)N2CCN(C(=O)Cc3ccccc3)CC2)cc1C	–	–	–	–	23	–
Cc1ccccc1NC(=O)c1cccc(NC(=O)CCC(=O)O)c1	–	–	–	–	22.8	–
CN1C(=O)C(N=Nc2ccccc2C(=O)O)N(C)C1=S (stereo unspecified)	–	–	88.8	55.5	–	86.4
COc1cccc(NC(=O)CN(C)C(=O)C23CC4CC(CC(Cl)(C4)C2)C3)c1	–	–	–	–	33	–
O=C1CC(c2ccco2)Cc2nc(N3CCc4ccccc4C3)ncc21 (stereo unspecified)	–	–	–	31	–	–
Cc1ccc(CN2CCN(Cc3c(C)nn(C(C)C)c3C)CC2CCO)o1 (stereo unspecified)	–	–	–	–	18	–
CN1OC[C@@H]2CN(C(=O)C(C)(C)C)[C@H](c3ccc(-c4cccnc4)cc3)C[C@@H]21	·	–	·	–	–	·
CCc1nc2c(OCc3ccc(F)c(F)c3)cccn2c1N(C)C(=O)c1ccc(OC)cc1	·	–	·	–	–	·
CCc1nc2ccc(C(=O)N3CCN(C(=O)c4ccco4)CC3)cn2c1N(C)C(=O)c1cccc(OC)c1	·	–	·	–	–	·
Cc1ccc(S(=O)(=O)N(C)C)cc1NC(=O)C1CCN(C(=O)Nc2ccccc2)CC1	–	–	–	–	–	–
COC1=CC(=O)OC(c2ccc(C#N)cc2)C1 (stereo unspecified)	·	–	·	–	–	·
CC(=O)N1CCN(C(=S)c2ccc([N+](=O)[O-])cc2)CC1	–	–	–	–	18	–
COc1cc(/C=C/C(=O)OCC(=O)Nc2cc(C)c(C)cc2[N+](=O)[O-])ccc1O	–	–	–	–	–	–
COc1c2ccc(C(=O)NCc3cc(C(F)(F)F)cc(C(F)(F)F)c3)cc2nn1C	–	–	–	–	27.5	–
SMILES	SENP7 block	SENP8 block-1	SENP6 inh	SENP1 inh	CendR NRP1 mod	SENP8 block-2
CCC1Nc2ncnc(N3CCCCC3)c2N(Cc2ccc(C)cc2)C1=O (stereo unspecified)	–	–	–	–	29!	–
CCCCn1nc2cc(C(=O)NCc3ccc(OC(F)(F)F)cc3)ccc2c1OC	–	–	–	–	27.2	–
Cc1cccc(S(=O)(=O)NC(=O)C2(C)CCN2C(=O)CCc2ccccc2)c1 (stereo unspecified)	·	–	·	–	27.1	·
CN(C)CCN1CCN(C2CN(Cc3ccc([N+](=O)[O-])cc3)S(=O)(=O)C2)CC1 (stereo unspecified)	·	–	·	–	22.2	·
COC(=O)[C@@]12C[C@@H](CC(=O)NCc3cccc(C(F)(F)F)c3)C(=O)N(Cc3cccc4ccccc34)C1=CCC(C)(C)C2	·	–	·	–	–	·
Cc1ccc2c(c1)N=C(c1ccccc1)CC(C(Cl)Cl)=N2	–	–	73.6	–	–	53.4
CCOC(=O)c1sc(=NC(=O)c2ccccc2Br)n(C)c1C	–	–	–	–	–	–
COc1ccc(/C(N)=N/OC(=O)CSc2ccc(C)cc2)cc1	–	–	–	–	–	–
Cc1ccc(Nc2nnc(-c3ccccc3N)o2)cc1C	63	–	–	–	–	–
Cc1nccc(-c2cccc(N/N=C(\C#N)C(=O)c3ccccc3)c2)n1	–	38	–	–	–	–
CC(C)c1ccc(S(=O)(=O)N2CCN(C(=O)CN3C(=O)c4ccccc4C3=O)CC2)cc1	–	–	–	–	30	–
Cc1cc(OCc2nc3ccccc3s2)ccc1N	–	–	70	–	–	54
CCN(CC)S(=O)(=O)c1cc(NC(=O)CCn2[nH]c(=O)ccc2=O)ccc1C	–	–	–	–	–	–
CC(=O)N1CCc2c(sc(NC(=O)C3CC3)c2-c2nc3ccccc3s2)C1	–	–	68	–	–	–
CCOC1=C2CN(S(=O)(=O)c3ccc(C)cc3)[C@H](c3cccc(Cl)c3)C[C@@H]2N(S(=O)(=O)c2ccccc2[N+](=O)[O-])[C@H](c2ccccc2)C1	·	–	·	–	–	·
COC(=O)[C@]12CCCCC=C1N(Cc1ccc3c(c1)OCO3)C(=O)[C@H](CC(=O)NCCCN1CCCC1=O)C2	·	–	·	–	–	·
Cc1noc(C)c1S(=O)(=O)NC(=O)C1(C)CCN1C(=O)c1ccc(C2CCCCC2)cc1 (stereo unspecified)	·	–	·	–	–	·
O=C(NCCO)OC1CC2CC1[C@H]1CCCCN1C2=O (stereo partly specified)	·	–	·	–	–	·
CC(C)CN1CCC(=O)N([C@H](CSc2ccc(Br)cc2)Cc2ccccc2)CC1	–	–	–	–	24.4	–
CCCn1c(N)c(C(=O)CSc2nnc3ccccn23)c(=O)n(C)c1=O	–	–	–	–	–	–
O=[N+]([O-])c1ccc2[nH]c(O)c(N=NC(=S)Nc3cccnc3)c2c1	–	42	–	–	–	–
O=C1Nc2ccccc2C(=O)N(c2ccc3c(c2)OCCO3)C1C(=O)NC1CC1 (stereo unspecified)	·	–	·	–	–	·
CCCn1c(C(CO)Nc2nc(-c3cccc(Br)c3)cs2)nc2ccccc21 (stereo unspecified)	–	–	–	–	–	–
COc1ccc(NC(=O)Nc2ccccc2C(N)=O)cc1OC	–	–	–	–	–	–
Cc1nc(SCc2ccc(C(=O)O)cc2)nc2c1CCCC2	–	–	–	–	41.8	–
Cc1cc(Cl)ccc1C(O)c1ncc(-c2cccc3ccccc23)[nH]1 (stereo unspecified)	·	–	·	–	–	·
COC(=O)CSc1nc2ccccc2o1	–	–	–	–	–	–
